Screening results: PubChem BioAssay, several laboratories
Rad51 HR inh – human RAD51 strand exchange inhibitors, primary screen, biochemical, fluorescence; DNA repair protein RAD51 homolog 1 (Homo sapiens), Q06609; hRad51 DNA strand exchange, fluorescence dequenching; inhibition, % at 10 µM; hit rate 0.085% among 200,000; AID 1385, 2008;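 active = inhibition above 40% at the single screening dose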;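 note: 0% = DMSO control wells and 100% = blanks with heterologous ssDNA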
Target sequence (Q06609 whole entry, looked up): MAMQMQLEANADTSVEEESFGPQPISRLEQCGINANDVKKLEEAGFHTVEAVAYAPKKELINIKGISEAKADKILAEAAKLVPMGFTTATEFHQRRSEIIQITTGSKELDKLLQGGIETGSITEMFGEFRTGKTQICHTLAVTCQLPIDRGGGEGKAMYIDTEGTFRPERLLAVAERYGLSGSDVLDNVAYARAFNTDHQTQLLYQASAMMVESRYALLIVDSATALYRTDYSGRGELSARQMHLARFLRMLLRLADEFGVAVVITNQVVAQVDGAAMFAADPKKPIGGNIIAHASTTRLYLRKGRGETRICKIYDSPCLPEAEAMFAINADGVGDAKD
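material = hRad51 filaments on single-stranded DNA | timing = filaments 15 min 37 °C, then compound 30 min | signal = FRET fluorescence dequenching, excitation 485 nm, emission 520 nm | benchmarks = control wells and blank wells on each plate | evaluation = percent inhibition relative to plate controls and blanks | compound = 10 µM final, single point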
Calb biofilm kill – clotrimazole potentiators killing C. albicans biofilm, primary screen, 4-compound mixtures. C. albicans biofilm persisters + clotrimazole, fluorescence viability; primary screen in compound mixtures of four per well. inhibition, % at 7.6 µM. hit rate 0.02% among 120,000;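 active = inhibition above 30.3% in the primary screen of four-compound pools, then above 30% when the compound was retested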;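 note: compounds exposed to preformed 24 h biofilms for 48 h; 0% = untreated biofilm control and 100% = clotrimazole plus chlorhexidine kill blank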
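Test system: C. albicans biofilms. Buffer or medium: RPMI/MOPS medium, pH 7.0. Timing: 48 h compound exposure at 37 °C. Technique: Alamar Blue fluorescence. Evaluation: percent inhibition of biofilm viability.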
S1P4 antag – S1P4 receptor antagonists, primary screen, cell-based. S1P4-expressing cells, antagonist mode, reporter read-out. inhibition, % at 4.98 µM. hit rate 0.26% among 220,000. AID 1510, 2009; in the data active = inhibition above about 29%;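 note: 0% = wells stimulated with agonist and 100% = vehicle wells without agonist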
S1P4 ag – S1P4 receptor agonists, primary screen, cell-based. Sphingosine 1-phosphate receptor 4 (Homo sapiens), O95977. S1P4-expressing cell line, agonist reporter assay. activation, % at 4.98 µM. hit rate 0.35% among 220,000. AID 1509, 2009; in the data active = activation above about 11%;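 note: 0% = DMSO vehicle and 100% = reference agonist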
S1P3 antag – S1P3 receptor antagonists, primary screen, cell-based; Sphingosine 1-phosphate receptor 3 (Homo sapiens), Q99500; hit rate 0.27% among 170,000; CHO S1P3 NFAT-BLA reporter, FRET fluorescence, antagonist mode; inhibition, % at 4.98 µM;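 active = inhibition above the plate cutoff, the mean inhibition of test wells on that plate plus 3 SD, cut at about 28% in these data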;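 note: cells challenged with S1P at its EC80 of 0.8 µM; blue over green emission ratio from cleaved BLA substrate after 4 h stimulation; 0% = S1P-stimulated wells and 100% = unstimulated DMSO-only wells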
Target sequence (Q99500 whole entry, looked up): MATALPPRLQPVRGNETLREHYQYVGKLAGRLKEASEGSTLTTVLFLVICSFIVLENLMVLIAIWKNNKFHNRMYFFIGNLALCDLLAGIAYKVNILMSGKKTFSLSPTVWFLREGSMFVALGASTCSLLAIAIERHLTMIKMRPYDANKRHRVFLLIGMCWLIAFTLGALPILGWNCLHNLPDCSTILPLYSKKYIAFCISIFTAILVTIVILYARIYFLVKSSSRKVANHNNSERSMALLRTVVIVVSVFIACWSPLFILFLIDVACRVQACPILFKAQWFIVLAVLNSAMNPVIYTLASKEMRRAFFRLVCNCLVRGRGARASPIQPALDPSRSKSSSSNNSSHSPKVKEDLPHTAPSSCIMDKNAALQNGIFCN
Efa HMGR inh – inhibitors of E. faecalis class II HMGR, primary screen, biochemical, Enterococcus faecalis | HMG-CoA reductase (Enterococcus faecalis, mvaE) | purified E. faecalis HMGR, NADPH absorbance 340 nm kinetic | inhibition, % at 10 µM | hit rate 0.41% among 190,000;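 active = inhibition above a set limit, the median over all tested compounds plus 3 SD, cut at about 9.5% in these data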;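 note: enzyme runs in reverse so mevalonate oxidation gives rising NADPH absorbance; 0% = complete reaction with DMSO and 100% = background rate lacking mevalonate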
An asterisk follows results filed as active; nt = not tested or not shown. This is a sample that favours compounds with a hit; in the whole collection about 1.2% have one here.

SMILES | Rad51 HR inh | Calb biofilm kill | S1P4 antag | S1P4 ag | S1P3 antag | Efa HMGR inh
COc1cccc2c1OCC(C(=O)O)C2 (stereo not drawn) | 0.1 | -5.4 | -7.5 | 1.8 | -7.3 | -3.7
Cc1ccc(S(=O)(=O)Nc2cccc(/C=C/C(=O)O)c2)cc1 | 4.0 | nt | -11.1 | 0.7 | nt | 11.1*
CC1=NN(c2ccc(C)cc2C)C(=O)C1C(c1ccccc1)C1C(=O)N(c2ccc(C)cc2C)N=C1C (stereo not drawn) | 3.9 | nt | -4.3 | -1.2 | nt | 9.6*
O=c1c2ccccc2[nH]c(=S)n1CCCN1CCN(C2CCCCC2)CC1 | 2.4 | nt | -3.5 | 1.4 | 70.3* | -8.0
CCOC(=O)Cc1csc(NC(=O)COc2cccc(C)c2)n1 | -5.6 | 8.5 | -12.9 | 0.6 | 3.6 | 18.0*
C(=C\c1ccccc1)/CNCC1CCCO1 (stereo not drawn) | nt | 1.7 | 9.8 | 0.6 | -4.5 | 11.1*
Cn1cccc1C(=O)OCC(=O)N1c2ccccc2NC(=O)C1(C)C | -9.5 | 9.2 | -3.7 | 2.5 | 10.6 | -2.5
COc1ccc(C)cc1C(=O)CCC(=O)Nc1ccccc1N1CCOCC1 | -5.4 | nt | -2.2 | -0.7 | -11.6 | -8.6
O=C(N/N=C/c1sc(N2CCOCC2)nc1-c1ccccc1)c1cccc(S(=O)(=O)N2CCCC2)c1 | -64.0 | 7.9 | -7.8 | -0.9 | 0.6 | 0.7
Cc1occc1C(=O)N/N=C/C(Br)=C/c1ccccc1 | 0.9 | 2.6 | 22.8 | 0.6 | 6.8 | 10.0*
O=C(/C=C/c1ccc(Cl)c([N+](=O)[O-])c1)Nc1ccc(N2CCCC2)cc1 | 54.9* | 14.1 | -12.9 | 1.0 | -13.7 | -3.8
Cn1c(=O)c2c(ncn2C)n(C)c1=O | 2.5 | 10.8 | nt | nt | nt | nt
O=C(CSc1nc2ccccc2c(=O)n1Cc1ccco1)NCc1ccccc1 | nt | nt | 5.0 | -0.7 | 76.4* | nt
CCCn1c(C)cc(C(=O)COC(=O)c2ccc[nH]c2=O)c1C | -14.4 | 17.5 | -2.9 | -0.1 | -13.6 | -1.9
COc1ccccc1S(=O)(=O)Cc1ccc(C(=O)NCCN2CCCCCC2)o1 | -0.4 | nt | 1.2 | -0.9 | -37.7 | 10.1*
Cc1nc2ccccc2c(=O)n1NC(=O)/C=C/c1ccc(Br)cc1 | 2.5 | 17.0 | -25.5 | 2.1 | -14.6 | -0.2
CCN1CCN(CCNC(=O)c2ccc(/C=C3\Sc4ccccc4N(Cc4ccccc4F)C3=O)cc2)CC1 | -3.3 | 15.1 | -36.9 | 2.5 | 2.2 | 1.6
CCN(CC(=O)NC1CCS(=O)(=O)C1)c1ccc(S(C)(=O)=O)cc1[N+](=O)[O-] (stereo not drawn) | -2.4 | nt | -9.2 | -0.8 | nt | 1.9
CC(C)(C)C(=O)c1sc(Nc2ccccc2)nc1N | -6.3 | nt | 20.3 | -0.4 | 20.3 | -5.9
CCOc1ccc2nc(SCC(=O)Nc3ccc4c(c3)OCO4)sc2c1 | -2.0 | 21.5 | -16.8 | 0.5 | -11.3 | -8.0
COc1ccc(C2=Nn3c(nnc3-c3ccccc3OC)SC2)cc1OC | -0.5 | nt | 5.6 | -2.6 | 54.2* | -4.0
Cc1ccc(/C(C#N)=C\c2cn(C)c3ccccc23)cc1 | 61.9* | nt | 2.9 | 1.3 | -14.0 | -0.3
Cc1cccc(C(=O)N2CCC(=O)N(C(COCc3ccccc3)Cc3ccccc3)CC2)c1 (stereo not drawn) | -8.9 | 17.2 | 15.6 | 1.1 | -0.4 | 15.5*
CCNC(=O)c1ccc2c(c1)S(=O)(=O)c1ccccc1C2=O | -3.2 | nt | 4.6 | -0.2 | 85.2* | -1.6
O=C(NC(=S)Nc1ccccn1)c1cc(-c2ccccc2)nc2ccccc12 | -12.0 | 9.6 | -4.6 | 4.1 | -5.0 | -7.4
SMILES | Rad51 HR inh | Calb biofilm kill | S1P4 antag | S1P4 ag | S1P3 antag | Efa HMGR inh
CC1(C)CC(C)(c2ccc(O)cc2O)N(c2cccc(Cl)c2)C(=S)N1 (stereo not drawn) | -10.8 | 11.2 | 5.1 | -4.5 | nt | 10.6*
Cn1c(Cn2c(=O)sc3ccccc32)nnc1SCC(=O)Nc1ccc(F)cc1 | -1.4 | nt | 3.0 | 0.6 | 11.1 | -9.4
Cc1cc(NC(=O)C2CCCN2C(=O)Nc2c(C)cccc2C)ccc1-n1cnnn1 (stereo not drawn) | -12.7 | 11.9 | -6.1 | 2.2 | nt | 12.3*
Oc1[nH]c2ccccc2c1N=NC(=S)N1CCOCC1 | 3.2 | 17.3 | 23.6 | -1.6 | 8.4 | nt
COC(CNC(=O)CNC(=S)N(Cc1ccccc1)Cc1cccnc1)OC | -7.2 | 14.7 | -19.9 | 1.3 | -4.8 | 9.6*
Cc1cccc(COCC(Cc2ccccc2)N2CCN(C(=O)c3cccc(Cl)c3)CCC2=O)c1 (stereo not drawn) | -4.4 | 17.0 | 4.9 | 0.3 | 0.3 | -4.8
O=C(O)CSc1nnc(CSc2nc3ccccc3s2)n1-c1ccccc1 | 3.4 | 17.1 | -1.2 | -0.9 | 2.4 | 10.7*
CO/N=C/NC(=O)c1ccc([N+](=O)[O-])c(CS(=O)(=O)c2ccc(Cl)cc2)c1 | -7.2 | nt | 3.1 | 0.3 | nt | -4.3
CCOC(=O)N1CCN(c2c(-c3ccc(C(C)C)cc3)c(=O)c2=O)CC1 | -5.1 | nt | 5.4 | 1.8 | 39.4 | -2.0
CCOc1ccc(-c2csc(Cn3c(CN4CCN(C)CC4)nc4ccccc4c3=O)n2)cc1 | 5.5 | 18.9 | -7.2 | 1.4 | 10.2 | -4.3
Cn1cc(CN2CCN(c3ncccn3)CC2)c(-c2cccc(Cl)c2)n1 | -0.9 | 8.0 | -10.8 | 0.4 | -21.4 | 9.6*
O=[N+]([O-])c1ccc(Cl)c(/C=N/Nc2nc(N3CCOCC3)nc(N3CCOCC3)n2)c1 | 4.6 | nt | -1.0 | -3.1 | nt | -4.9
COc1ccc(Cc2nc(-c3cccnc3)no2)cc1OC | 21.1 | 15.6 | 6.4 | -1.7 | -2.6 | -1.7
COC(=O)C1=C(CSc2nc3c(cc2C#N)CN(C)CC3)OC(N)=C(C#N)C1c1ccc(F)cc1 (stereo not drawn) | -12.8 | 12.4 | -4.5 | 1.9 | nt | 14.0*
Cc1ccc(C)c(NC(=S)NNC(=O)c2csc(C(C)C)c2)c1 | -3.7 | 8.3 | 7.0 | -0.8 | nt | -3.3
CCOC(=O)c1c(C)[nH]c(C(=O)COC(=O)C2CC(=O)N(Cc3ccccc3)C2)c1C (stereo not drawn) | -6.2 | nt | -3.3 | -0.6 | 6.3 | -5.1
Cc1ccc2c(c1)n([O-])c1c([n+]2=O)CCCC1 | 9.6 | nt | -13.1 | 2.5 | nt | -0.7
Cc1onc(-c2c(F)cccc2Cl)c1C(N)=S | -4.3 | 27.1 | -23.4 | 0.4 | -3.9 | 1.8
Cc1ccc(S(=O)(=O)/N=C2/C=C(Sc3ncn[nH]3)C(=O)c3ccccc32)c(C)c1 | 6.1 | 19.4 | -25.0 | 2.1 | -4.0 | 13.2*
CC(C)CCNC(=O)C(NS(=O)(=O)c1ccc2c(c1)c(=O)n(C)c(=O)n2C)c1ccccc1 (stereo not drawn) | nt | nt | -11.2 | -0.2 | nt | -1.4
CC(=O)C1=C(Nc2ccccc2)CC(C)(O)C(C(C)=O)C1c1ccccc1 (stereo not drawn) | -19.9 | 12.9 | -3.9 | 1.8 | 5.7 | nt
